Hits are enriched below; roughly 1.5% of the tested compounds scored in any of these assays.
Arr AP2 block: inhibitors of human beta-arrestin and AP2 interaction | FITC-arrestin peptide / GST-AP2 beads, flow cytometry; AP2 beta2 appendage carries R879A mutation | inhibition, % at 10 µM | actives 0.31% (n = 340,000) | AID 504490;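 active = inhibition above a set limit, near 3 SD of compounds lacking own fluorescence, cut at about 54% in these data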
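System: GST-AP2 R879A glutathione beads | Also added: FITC-arrestin peptide, 50 nM | Times: 12 min plus 1 h, RT | Signal: Bead flow cytometry, FITC channel | Buffer or medium: PBS with 0.05% Tween 20 and 0.1% BSA | Read-out basis: Percent drop in bead-associated FITC signal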
LANA-H2A inh: blocks KSHV LANA binding to histone H2A/H2B. Q9QR71. cell-free LANA-H2A/H2B peptide, fluorescence polarization. inhibition, % (test concentration not listed). actives 0.6% (n = 320,000). AID 2629; in the data active = inhibition mostly above about 10%, no sharp cut-off; inactive = mostly below about 6.7%
Target sequence (Q9QR71 whole entry, looked up): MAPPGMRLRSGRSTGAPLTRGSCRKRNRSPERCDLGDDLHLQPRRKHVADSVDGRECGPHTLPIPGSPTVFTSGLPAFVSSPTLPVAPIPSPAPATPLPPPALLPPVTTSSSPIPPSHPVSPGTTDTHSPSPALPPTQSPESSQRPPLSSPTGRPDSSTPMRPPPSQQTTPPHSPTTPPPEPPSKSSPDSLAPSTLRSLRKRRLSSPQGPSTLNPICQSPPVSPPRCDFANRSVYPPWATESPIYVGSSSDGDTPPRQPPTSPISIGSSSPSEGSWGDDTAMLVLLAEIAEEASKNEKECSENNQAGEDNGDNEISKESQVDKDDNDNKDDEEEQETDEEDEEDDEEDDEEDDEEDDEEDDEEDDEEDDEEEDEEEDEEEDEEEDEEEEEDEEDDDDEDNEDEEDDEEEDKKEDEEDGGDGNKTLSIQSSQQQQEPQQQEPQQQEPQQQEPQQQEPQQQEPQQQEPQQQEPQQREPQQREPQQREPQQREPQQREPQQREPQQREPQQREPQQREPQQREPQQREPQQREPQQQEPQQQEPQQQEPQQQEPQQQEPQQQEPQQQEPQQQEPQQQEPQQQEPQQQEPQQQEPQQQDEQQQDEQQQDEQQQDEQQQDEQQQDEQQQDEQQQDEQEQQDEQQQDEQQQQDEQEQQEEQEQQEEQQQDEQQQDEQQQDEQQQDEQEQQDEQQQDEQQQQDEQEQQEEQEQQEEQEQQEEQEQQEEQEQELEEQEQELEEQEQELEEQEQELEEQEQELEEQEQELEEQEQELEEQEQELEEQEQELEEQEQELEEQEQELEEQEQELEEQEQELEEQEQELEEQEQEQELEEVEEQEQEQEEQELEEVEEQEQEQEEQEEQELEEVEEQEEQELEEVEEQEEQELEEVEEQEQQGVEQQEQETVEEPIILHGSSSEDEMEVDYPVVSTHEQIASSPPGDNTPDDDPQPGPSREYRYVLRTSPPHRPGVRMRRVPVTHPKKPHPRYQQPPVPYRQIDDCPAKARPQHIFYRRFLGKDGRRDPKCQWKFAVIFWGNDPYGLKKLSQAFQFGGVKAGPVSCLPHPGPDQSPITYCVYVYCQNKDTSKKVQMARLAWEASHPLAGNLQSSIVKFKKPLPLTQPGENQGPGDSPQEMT
T cell HTS: T cell immune modulators affecting CD8 T cell-vesicle binding; 2C CD8+ T cell-vesicle binding, flow cytometry; active compounds read low; response (vesicle binding), % at 7 µM; actives 0.068% (n = 330,000); AID 2052;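 active = response, share of CD8 T cells binding vesicles, and their 90th percentile fluorescence all below set limits, cut at about 80% in these data, passing the limit was not always enough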;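 also: values below 100% mean blocked vesicle binding to the CD8+ T cells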
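Benchmarks: naked versus QL9-loaded vesicles / Assay system: purified 2C TCR transgenic mouse naive CD8+ T cells / Technique: high-throughput flow cytometry with anti-B7-1 and anti-CD8 staining / Timing: Cell–vesicle co-incubation 1.5 h at 37 °C, staining 20 min on ice / Read-out: percent CD8+ FL2 mean versus row control / Probe or stimulus: QL9-loaded Drosophila micro-vesicles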
HDAC3 inhib: blocks human histone deacetylase 3 | O15379 | recombinant HDAC3, fluorogenic peptide/trypsin coupled, fluorescence | inhibition, % at 8.3 µM | actives 0.15% (n = 320,000); in the data active = inhibition above about 26%, passing the limit was not always enough
DSG3 Ab inh: human desmoglein-3 autoantibody binding inhibition; DSG3-coupled beads, scFv-anti-DSG3-GFP binding, flow cytometry; active compounds read low; AID 588358; P32926; binding (percent of control), % at 10 µM; actives 0.48% (n = 310,000);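 active = binding more than 3 SD below its plate's average and above zero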;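 also: hits lower antibody fragment binding to DSG3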
Large screens that a line does not name were inactive; ! = not confirmed by another sample.

Cc1cn(CC(=O)N2CCN(c3ccccn3)CC2)c(=O)[nH]c1=O	none (no result: LANA-H2A inh, T cell HTS, HDAC3 inhib)
CNC(=O)c1c(NC(=O)c2ccco2)sc2c1CCC2	LANA-H2A inh 83
O=C(C[C@H]1C/C=C\CC[C@H](Cc2ccc(F)cc2)C(=O)O[C@H](c2ccccc2)CNC1=O)N[C@H](CO)Cc1ccccc1	LANA-H2A inh active
Cn1cccc1CN1CCC[C@]2(N[C@H](c3ccc(C(F)(F)F)cc3)[C@@H]3C(=O)N(Cc4ccccc4)C(=O)[C@@H]32)C1=O	none (no result: Arr AP2 block, LANA-H2A inh, T cell HTS, HDAC3 inhib)
CCOc1ccc(C2C=C(c3ccc(C)cc3)Nc3ncnn32)cc1 (stereo not drawn)	T cell HTS 30 (no result: Arr AP2 block, DSG3 Ab inh)
O=C1CN(C(=O)/C=C/c2ccc(Cl)cc2Cl)CCN1	none
CCCC(=O)Nc1ccccc1NC(C)=O	LANA-H2A inh 18 (no result: DSG3 Ab inh)
CCc1ccc(C(=O)NNC(=O)CCC2CCCCC2)cc1	none
OCCNCc1cc(Br)ccc1OCc1ccc(F)cc1	none
O=C(CCn1cccn1)Nc1ccc2c(c1)OCO2	LANA-H2A inh 15
CC(=O)Nc1ccc(C2=NNC(=Nc3cccc(S(=O)(=O)N(C)C)c3)SC2)cc1	none
COCCCN1C(=O)C(CC(=O)NCc2ccco2)CC(C(=O)N(C)C)=C1C (stereo not drawn)	none (no result: Arr AP2 block, LANA-H2A inh, T cell HTS, HDAC3 inhib)
O=C(COc1ccccc1)NCC(=O)N1CCCCCC1	LANA-H2A inh 50.3
Cc1ccc(S(=O)(=O)N[C@@H](C)C(=O)N2CCC(C(=O)N3CCC[C@H]3C(=O)O)CC2)cc1	LANA-H2A inh 7.6
CN(Cc1cccs1)C(=O)c1cc(S(=O)(=O)N2CCOCC2)ccc1N1CCCC1	none (no result: LANA-H2A inh, DSG3 Ab inh)
COc1ccc(NC(=O)Nc2cc(C)ccn2)cc1	none (no result: LANA-H2A inh, T cell HTS, HDAC3 inhib)
Cc1noc(C)c1COC(=O)c1csc2c1CCCC2	none (no result: LANA-H2A inh, T cell HTS, HDAC3 inhib)
CCOc1ccc(OCCCC(=O)Nc2cc(S(=O)(=O)N3CCOCC3)ccc2N2CCOCC2)cc1	none (no result: LANA-H2A inh, T cell HTS, HDAC3 inhib)
CN(CC1CCCO1)S(=O)(=O)c1ccc(C(=O)Nc2ccc(S(N)(=O)=O)cc2)cc1 (stereo not drawn)	none
COC(=O)c1c(NC(=O)CN2CCN(c3ncccn3)CC2)sc(C(N)=O)c1C	none (no result: DSG3 Ab inh)
O=C(NCCc1ccc(C(F)(F)F)cc1)C1CCC(=O)N(CCc2cccc(F)c2)C1 (stereo not drawn)	none
CC12CCC3c4ccc(O)cc4CCC3C1CC(O)C2O (stereo not drawn)	DSG3 Ab inh 45.6
O=C(COC(=O)c1nc(Cl)ccc1Cl)NCc1ccccc1	LANA-H2A inh 14
O=C(Nc1cccc(NC(=O)c2ccco2)c1)c1ccccc1	none
CCOC(=O)N1CC(=O)Nc2ccc(Br)cc2C1c1ccccc1 (stereo not drawn)	LANA-H2A inh 105.6
COc1cc(C(=O)O/N=C2/C=C(C)C(=O)C=C2C)cc(OC)c1OC	HDAC3 inhib 35.0
COc1ccc(OC)c(/C=N/NC(=S)NCCc2ccccc2)c1	DSG3 Ab inh 62
O=C(Nc1ccc(Nc2ccncc2)cc1)c1ccc(Nc2ccnc3ccc([N+](=O)[O-])cc23)cc1	DSG3 Ab inh 60 (no result: LANA-H2A inh, T cell HTS, HDAC3 inhib)
CCNc1ccc(C(=O)OCC(=O)Nc2cc(C)on2)cc1[N+](=O)[O-]	none
Cc1ccc(S(=O)(=O)NCC(=O)OCC(=O)c2cccs2)cc1	DSG3 Ab inh 43
COCCCNC(=O)C(=O)Nc1cc2c3c(c1)CCC(=O)N3CCC2	none
COc1ccc(C)cc1S(=O)(=O)N1CCN(C(=O)c2ncoc2-c2cccc(F)c2)CC1	none
O=C(CCNC(=O)c1ccc([N+](=O)[O-])cc1)Nc1cccc(S(=O)(=O)N2CCCCCC2)c1	LANA-H2A inh 12
O=C(NCCCO)C(=O)Nc1cc2c3c(c1)CCC(=O)N3CCC2	LANA-H2A inh 19
COC(=O)C(C(=O)OC)c1ccc(-n2cccc2)cc1	Arr AP2 block 56
Cc1ccc(C2=NN(CC(=O)NCCN(CC(C)C)CC(C)C)C(=O)CC2)cc1	LANA-H2A inh 15
CN(C)CCCOc1ccc(Cl)cc1Br	none
COc1ccc(NS(=O)(=O)c2c(C)cc(C)cc2C)cc1	none (no result: DSG3 Ab inh)
CC(C)CN1CC(COCc2ccccc2)Oc2ccccc2S1(=O)=O (stereo not drawn)	none (no result: LANA-H2A inh, T cell HTS, HDAC3 inhib)
CCc1nnc(NC(=O)CCc2ccccc2OC)s1	none
O=C1NCCCCC1NS(=O)(=O)c1ccc(F)c(F)c1 (stereo not drawn)	none
CN1[C@@H]2CC[C@H]1CC(OC(=O)C(CO)c1ccccc1)C2 (stereo partly drawn)	LANA-H2A inh 36! (no result: T cell HTS)
Nc1nc(SCC(=O)Nc2cccc(S(=O)(=O)N3CCCCCC3)c2)n[nH]1	LANA-H2A inh 171
CCc1ccc(C(C)NC(=O)c2ccncc2)cc1 (stereo not drawn)	LANA-H2A inh 23.3
COc1ccc2[nH]c3c(c2c1)CCNC3C1CC=C(C)CC1 (stereo not drawn)	none
CCOc1ccc(S(=O)(=O)N2CCOCC2)cc1NC(=O)CSCC(=O)Nc1ccc(C)cc1	none
Cc1cc(S(=O)(=O)NCCCN2CCOCC2)c(C)cc1Cl	none
Cc1cccc2cc(COC(=O)c3cccc([N+](=O)[O-])c3)c(=O)[nH]c12	none (no result: Arr AP2 block, DSG3 Ab inh)
CCCCCCn1c(=O)[nH]c2nc3cc(N)ccc3nc2c1=O	LANA-H2A inh 41.6 (no result: Arr AP2 block, DSG3 Ab inh)
COc1ccc(CNC(=O)CCS(=O)(=O)c2ccc3c(c2)NC(=O)CS3)cc1	none
CCCCn1c(N)c(-c2nc3ccccc3s2)c2c([N+](=O)[O-])nn(CC)c(=O)c21	none
Cc1ccc(NC(=O)NN2CCN(C)CC2)cc1C	none
Cc1ccc2nc(NC(=O)C3CCN(c4ncnc5sc(C)c(C)c45)CC3)sc2c1	DSG3 Ab inh 86.2
COC(=O)c1ccc(OC(=O)c2cccs2)cc1	HDAC3 inhib 63
Cc1cc(N2CC(C)OC(C)C2)nc(C(C)C)n1 (stereo not drawn)	LANA-H2A inh active (no result: DSG3 Ab inh)
N#Cc1cc(Sc2ccccn2)c([N+](=O)[O-])cc1C#N	none
CCOC(=O)c1cc(C)nc(SC)c1C#N	none (no result: DSG3 Ab inh)
CC(C(=O)Nc1ccc2c(c1)OCCO2)N1Cc2ccccc2C1=O (stereo not drawn)	none
CCCCOc1ccc(SCCCN2CCOCC2)cc1	none (no result: LANA-H2A inh, T cell HTS, HDAC3 inhib)
COc1ccc(-c2nc(SCC(=O)NC3CCCCC3)n[nH]2)cc1	LANA-H2A inh 75.9 (no result: DSG3 Ab inh)
Cc1ccc(S(=O)(=O)/N=C2/C=C(Sc3ncn[nH]3)C(=O)c3ccccc32)cc1	DSG3 Ab inh 94
CCN(CC(=O)NCc1cccs1)C(=O)c1ccc(-c2ccc(F)cc2)o1	none
Cc1ccc(NC(=S)NC2CCCC2)cc1C	none
O=C(c1cnn(-c2nc3ccccc3s2)c1)c1ccccc1O	DSG3 Ab inh 8.3
CN1C(=CC=C2C=C(I)C(=O)C(I)=C2)C(C)(C)c2ccccc21	DSG3 Ab inh 59 (no result: LANA-H2A inh, T cell HTS, HDAC3 inhib)
COc1ccc(CC(=O)NC2CCCCCC2)c(OC)c1	DSG3 Ab inh -48
CCNC(=S)Nc1ccc2ncoc2c1	LANA-H2A inh 31
